{
  "source": "ChEMBL document CHEMBL1795205",
  "about": "“The new 5- or 6-azapyrimidine and cyanuric acid derivatives of l-ascorbic acid bearing the free C-5 hydroxy or C-4 amino group at the ethylenic spacer: CD-spectral absolute configuration determination and biological activity evaluations” (Eur J Med Chem, 2011)",
  "key": {"MIA PaCa-2 [1]": {"system": "MIA PaCa-2", "experiment": "Induction of cell cycle arrest in human MIAPaCa2 cells assessed as accumulation at G1 phase at 5 uM after 48 hrs by flow cytometry (reference value: 44.7 +/- 7.21%)", "type": "functional"}, "MIA PaCa-2 [2]": {"system": "MIA PaCa-2", "experiment": "Induction of cell cycle arrest in human MIAPaCa2 cells assessed as accumulation at S phase at 5 uM after 48 hrs by flow cytometry (reference value: 46 +/- 8.13%)", "type": "functional"}, "SW-620 [3]": {"system": "SW-620", "experiment": "Induction of cell cycle arrest in human SW620 cells assessed as accumulation at G1 phase at 1 uM after 24 hrs by flow cytometry (reference value: 51.6 +/- 0.07%)", "type": "functional"}, "SW-620 [4]": {"system": "SW-620", "experiment": "Induction of cell cycle arrest in human SW620 cells assessed as accumulation at G2/M phase at 1 uM after 24 hrs by flow cytometry (reference value: 10.7 +/- 0.07%)", "type": "functional"}, "SW-620 [5]": {"system": "SW-620", "experiment": "Induction of cell cycle arrest in human SW620 cells assessed as accumulation at G2/M phase at 5 uM after 24 hrs by flow cytometry (reference value: 10.7 +/- 0.07%)", "type": "functional"}, "SW-620 [6]": {"system": "SW-620", "experiment": "Induction of cell cycle arrest in human SW620 cells assessed as accumulation at S phase at 5 uM after 24 hrs by flow cytometry (reference value: 37.7 +/- 0.01%)", "type": "functional"}, "SW-620 [7]": {"system": "SW-620", "experiment": "Induction of cell cycle arrest in human SW620 cells assessed as accumulation at G1 phase at 1 uM after 48 hrs by flow cytometry (reference value: 46.6 +/- 4.88%)", "type": "functional"}, "SW-620 [8]": {"system": "SW-620", "experiment": "Induction of cell cycle arrest in human SW620 cells assessed as accumulation at G2/M phase at 1 uM after 48 hrs by flow cytometry (reference value: 11.9 +/- 2.33%)", "type": "functional"}, "SW-620 [9]": {"system": "SW-620", "experiment": "Induction of cell cycle arrest in human SW620 cells assessed as accumulation at S phase at 1 uM after 48 hrs by flow cytometry (reference value: 41.7 +/- 2.47%)", "type": "functional"}, "SW-620 [10]": {"system": "SW-620", "experiment": "Induction of cell cycle arrest in human SW620 cells assessed as accumulation at G1 phase at 5 uM after 48 hrs by flow cytometry (reference value: 46.6 +/- 4.88%)", "type": "functional"}, "SW-620 [11]": {"system": "SW-620", "experiment": "Induction of cell cycle arrest in human SW620 cells assessed as accumulation at G2/M phase at 5 uM after 48 hrs by flow cytometry (reference value: 11.9 +/- 2.33%)", "type": "functional"}, "SW-620 [12]": {"system": "SW-620", "experiment": "Induction of cell cycle arrest in human SW620 cells assessed as accumulation at S phase at 5 uM after 48 hrs by flow cytometry (reference value: 41.7 +/- 2.47%)", "type": "functional"}, "SW-620 [13]": {"system": "SW-620", "experiment": "Induction of cell cycle arrest in human SW620 cells assessed as accumulation at subG1 phase at 5 uM after 48 hrs by flow cytometry (reference value: 0.18 +/- 0.036%)", "type": "functional"}, "HeLa [14]": {"system": "HeLa", "experiment": "Induction of cell cycle arrest in human HeLa cells assessed as accumulation at G2/M phase at 5 uM after 24 hrs by flow cytometry relative to control", "type": "functional", "in_short": "(§1)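 Cells were seeded at 3×10⁵ per well in 6-well plates and treated after overnight incubation for 24 and 48 h. They were trypsinized, washed three times in PBS, fixed in cold ethanol and stored at −20 °C. Pellets were washed twice in PBS and treated with RNase A at 37 °C for 15 min, then stained with PI for 30 min in the dark. DNA content was measured by flow cytometry.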"}, "HeLa [15]": {"system": "HeLa", "experiment": "Induction of cell cycle arrest in human HeLa cells assessed as accumulation at S phase at 5 uM after 24 hrs by flow cytometry relative to control", "type": "functional", "in_short": "as §1"}, "HeLa [16]": {"system": "HeLa", "experiment": "Induction of cell cycle arrest in human HeLa cells assessed as accumulation at subG1 phase at 5 uM after 24 hrs by flow cytometry relative to control", "type": "functional", "in_short": "as §1"}, "HeLa [17]": {"system": "HeLa", "experiment": "Induction of cell cycle arrest in human HeLa cells assessed as accumulation at G1 phase at 1 uM after 48 hrs by flow cytometry relative to control", "type": "functional", "in_short": "as §1"}, "HeLa [18]": {"system": "HeLa", "experiment": "Induction of cell cycle arrest in human HeLa cells assessed as accumulation at G2/M phase at 1 uM after 48 hrs by flow cytometry relative to control", "type": "functional", "in_short": "as §1"}, "HeLa [19]": {"system": "HeLa", "experiment": "Induction of cell cycle arrest in human HeLa cells assessed as accumulation at S phase at 1 uM after 48 hrs by flow cytometry relative to control", "type": "functional", "in_short": "as §1"}, "HeLa [20]": {"system": "HeLa", "experiment": "Induction of cell cycle arrest in human HeLa cells assessed as accumulation at G1 phase at 5 uM after 48 hrs by flow cytometry relative to control", "type": "functional", "in_short": "as §1"}, "MCF7": {"system": "MCF7", "experiment": "Cytostatic activity against human MCF7 cells assessed as inhibition of cell proliferation after 72 hrs by MTT assay", "type": "functional, cell-based", "conditions": "MCF7, 72 h", "in_short": "(§2)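 Monolayer cells grown in DMEM with 10% FBS were seeded on day 0 at 3000–6000 cells/well, set by each line's doubling time. Agents were added the next step in five 10-fold dilutions (0.01–100) for 72 h, with DMSO ≤0.1% and a solvent control. MTT absorbance was converted to percentage growth versus untreated wells on the same plate. Where all PGs exceeded 50, the top concentration was reported as \">\". ANOVA/Tukey, p<0.05.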"}, "HepG2": {"system": "HepG2", "experiment": "Cytostatic activity against human HepG2 cells assessed as inhibition of cell proliferation after 72 hrs by MTT assay", "type": "functional, cell-based", "conditions": "HepG2, 72 h", "in_short": "as §2"}, "MIA PaCa-2 [21]": {"system": "MIA PaCa-2", "experiment": "Cytostatic activity against human MIAPaCa2 cells assessed as inhibition of cell proliferation after 72 hrs by MTT assay", "type": "functional, cell-based", "conditions": "MIA PaCa-2, 72 h", "in_short": "as §2"}, "WI-38": {"system": "WI-38", "experiment": "Cytotoxicity against human WI38 cells assessed as inhibition of cell proliferation after 72 hrs by MTT assay", "type": "cell-based", "conditions": "WI-38, 72 h", "in_short": "as §2"}, "SW-620 [22]": {"system": "SW-620", "experiment": "Induction of apoptosis in human SW620 cells at 1 to 5 uM after 24 to 48 hrs by annexin V/PI staining", "type": "functional, cell-based", "in_short": "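Cells were seeded on slides, incubated 24 h, then exposed to compound for 24 and 48 h. They were washed with PBS and binding buffer, incubated with annexin-V for 10 min, washed with binding buffer, and stained with PI.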"}, "MIA PaCa-2 [23]": {"system": "MIA PaCa-2", "experiment": "Induction of cell cycle arrest in human MIAPaCa2 cells assessed as accumulation at G1 phase at 1 uM after 24 hrs by flow cytometry (reference value: 55.4 +/- 0.01%)", "type": "functional", "in_short": "as §1"}, "MIA PaCa-2 [24]": {"system": "MIA PaCa-2", "experiment": "Induction of cell cycle arrest in human MIAPaCa2 cells assessed as accumulation at G2/M phase at 1 uM after 24 hrs by flow cytometry (reference value: 10.3 +/- 0.07%)", "type": "functional"}, "MIA PaCa-2 [25]": {"system": "MIA PaCa-2", "experiment": "Induction of cell cycle arrest in human MIAPaCa2 cells assessed as accumulation at S phase at 1 uM after 24 hrs by flow cytometry (reference value: 34.3 +/- 0.07%)", "type": "functional"}, "MIA PaCa-2 [26]": {"system": "MIA PaCa-2", "experiment": "Induction of cell cycle arrest in human MIAPaCa2 cells assessed as accumulation at G1 phase at 5 uM after 24 hrs by flow cytometry (reference value: 55.4 +/- 0.01%)", "type": "functional"}, "MIA PaCa-2 [27]": {"system": "MIA PaCa-2", "experiment": "Induction of cell cycle arrest in human MIAPaCa2 cells assessed as accumulation at G2/M phase at 5 uM after 24 hrs by flow cytometry (reference value: 10.3 +/- 0.07%)", "type": "functional"}, "MIA PaCa-2 [28]": {"system": "MIA PaCa-2", "experiment": "Induction of cell cycle arrest in human MIAPaCa2 cells assessed as accumulation at S phase at 1 uM after 48 hrs by flow cytometry (reference value: 46 +/- 8.13%)", "type": "functional"}},
  "note": "The source made the active and inactive calls. The calls are words filed in the database; no cut-off is given here.",
  "data": [
    {"smiles": "Nc1ncn(C/C=C2\\OC(=O)C(OCc3ccccc3)=C2OCc2ccccc2)c(=O)n1", "values": [
      {"measurement": "Activity", "setting": "MIA PaCa-2 [1]", "value": 29, "unit": "%"},
      {"measurement": "Activity", "setting": "MIA PaCa-2 [2]", "value": 60.9, "unit": "%"},
      {"measurement": "Activity", "setting": "SW-620 [3]", "value": 41.3, "unit": "%"},
      {"measurement": "Activity", "setting": "SW-620 [4]", "value": 8.15, "unit": "%"},
      {"measurement": "Activity", "setting": "SW-620 [5]", "value": 17.7, "unit": "%"},
      {"measurement": "Activity", "setting": "SW-620 [6]", "value": 58.3, "unit": "%"},
      {"measurement": "Activity", "setting": "SW-620 [7]", "value": 23.2, "unit": "%"},
      {"measurement": "Activity", "setting": "SW-620 [8]", "value": 17.9, "unit": "%"},
      {"measurement": "Activity", "setting": "SW-620 [9]", "value": 58.9, "unit": "%"},
      {"measurement": "Activity", "setting": "SW-620 [10]", "value": 39.1, "unit": "%"},
      {"measurement": "Activity", "setting": "SW-620 [11]", "value": 9.2, "unit": "%"},
      {"measurement": "Activity", "setting": "SW-620 [12]", "value": 51.8, "unit": "%"},
      {"measurement": "Activity", "setting": "SW-620 [13]", "value": 0.21, "unit": "%"},
      {"measurement": "Activity", "setting": "HeLa [14]", "value": 11.5, "unit": "%"},
      {"measurement": "Activity", "setting": "HeLa [15]", "value": 72.1, "unit": "%"},
      {"measurement": "Activity", "setting": "HeLa [16]", "value": 0, "unit": "%"},
      {"measurement": "Activity", "setting": "HeLa [17]", "value": 20.1, "unit": "%"},
      {"measurement": "Activity", "setting": "HeLa [18]", "value": 14.4, "unit": "%"},
      {"measurement": "Activity", "setting": "HeLa [19]", "value": 65.6, "unit": "%"},
      {"measurement": "Activity", "setting": "HeLa [20]", "value": 23.9, "unit": "%"},
      {"measurement": "IC50", "setting": "MCF7", "value": 3.49, "unit": "µM"},
      {"measurement": "IC50", "setting": "HepG2", "value": 2720, "unit": "nM"},
      {"measurement": "IC50", "setting": "MIA PaCa-2 [21]", "value": 920, "unit": "nM"},
      {"measurement": "IC50", "setting": "WI-38", "value": 4.67, "unit": "µM"},
      {"measurement": "Activity", "setting": "SW-620 [22]", "value": "inactive"},
      {"measurement": "Activity", "setting": "MIA PaCa-2 [23]", "value": 55.6, "unit": "%"},
      {"measurement": "Activity", "setting": "MIA PaCa-2 [24]", "value": 14.9, "unit": "%"},
      {"measurement": "Activity", "setting": "MIA PaCa-2 [25]", "value": 29.5, "unit": "%"},
      {"measurement": "Activity", "setting": "MIA PaCa-2 [26]", "value": 35.6, "unit": "%"},
      {"measurement": "Activity", "setting": "MIA PaCa-2 [27]", "value": 7.05, "unit": "%"},
      {"measurement": "Activity", "setting": "MIA PaCa-2 [28]", "value": 64.2, "unit": "%"}
    ]}
  ]
}
